Assay outcomes: PubChem, several laboratories
STAT1 act: STAT1 signaling activators, primary screen, cell-based, HTS, luciferase reporter; activation (% of control), % at 5.5 µM; AID 932, 2007; 200,000 compounds, 2.6% hits; NIH 3T3 STAT1-luciferase reporter, IFN-gamma, luminescence; 100% = IFN-gamma alone, no compound;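 active means activation above the screen-wide mean activation plus 3 SD, cut at about 130% in these data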;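 further: raw ratio to IFN-gamma control signal so 100% means no change and 0% no light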
KCC2 mod: KCC2 cotransporter modulators, thallium flux, primary screen, cell-based, HEK293 KCC2, FluoZin-2 fluorescence, MLSMR. KCC2 cells, thallium flux FluoZin-2 fluorescence. B-score of Tl+ flux slope (higher = more flux/activation; lower = inhibition) at 10 µM. 190,000 compounds, 2.2% hits. Solute carrier family 12 member 5 (Homo sapiens), Q9H2X9;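 active means thallium flux slope and its plate-corrected score both differing from the plate sample mean at a set confidence after two filtering rounds, in either direction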;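 further: slope of fluorescence scaled to starting intensity during 10 to 20 s after thallium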
Target sequence (Q9H2X9 whole entry, looked up): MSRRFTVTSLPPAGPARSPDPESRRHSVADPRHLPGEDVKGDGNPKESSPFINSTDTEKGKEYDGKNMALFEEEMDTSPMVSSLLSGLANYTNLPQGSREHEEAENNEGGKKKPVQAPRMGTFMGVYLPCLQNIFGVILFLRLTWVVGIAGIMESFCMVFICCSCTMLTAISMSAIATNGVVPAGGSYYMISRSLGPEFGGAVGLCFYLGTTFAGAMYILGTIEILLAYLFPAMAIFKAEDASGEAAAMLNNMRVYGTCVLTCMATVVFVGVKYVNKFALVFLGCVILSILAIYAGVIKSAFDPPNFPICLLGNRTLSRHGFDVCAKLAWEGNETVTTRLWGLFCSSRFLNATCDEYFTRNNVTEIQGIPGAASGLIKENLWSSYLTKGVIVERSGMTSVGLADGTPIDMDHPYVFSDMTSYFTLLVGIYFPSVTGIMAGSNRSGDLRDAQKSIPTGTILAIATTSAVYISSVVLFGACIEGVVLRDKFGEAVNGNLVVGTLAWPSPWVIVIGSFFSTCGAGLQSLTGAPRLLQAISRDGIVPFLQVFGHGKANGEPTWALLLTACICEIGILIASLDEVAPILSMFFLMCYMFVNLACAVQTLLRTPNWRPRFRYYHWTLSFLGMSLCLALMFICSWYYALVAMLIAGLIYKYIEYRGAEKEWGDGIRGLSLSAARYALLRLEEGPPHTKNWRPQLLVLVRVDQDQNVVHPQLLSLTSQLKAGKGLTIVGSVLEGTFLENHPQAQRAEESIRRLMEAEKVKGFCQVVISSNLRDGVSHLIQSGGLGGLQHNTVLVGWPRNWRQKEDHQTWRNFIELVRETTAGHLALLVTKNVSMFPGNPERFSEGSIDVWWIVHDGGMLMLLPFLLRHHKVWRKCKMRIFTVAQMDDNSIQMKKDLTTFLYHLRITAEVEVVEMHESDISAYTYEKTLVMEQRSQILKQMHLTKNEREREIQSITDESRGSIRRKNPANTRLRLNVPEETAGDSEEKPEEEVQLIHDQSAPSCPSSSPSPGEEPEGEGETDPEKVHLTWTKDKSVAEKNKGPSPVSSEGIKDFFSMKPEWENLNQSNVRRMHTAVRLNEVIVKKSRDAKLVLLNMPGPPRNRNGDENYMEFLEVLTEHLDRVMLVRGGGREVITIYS
STAT1 blocker: STAT1 signaling inhibitors, primary screen, cell-based, HTS, luciferase reporter. NIH 3T3 STAT1-luciferase reporter, IFN-gamma, luminescence. inhibition, % at 5.5 µM. 200,000 compounds, 0.35% hits;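 active means inhibition above a set limit, the mean inhibition across all tested compounds plus 3 SD, cut at about 34% in these data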;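 further: 0% = IFN-gamma with DMSO and 100% = IFN-gamma with 300 µM nifuroxazide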
STAT3 inh: IL-6 driven STAT3 reporter inhibitors, primary screen, U3A cells, luciferase, luminescence, MLSCN library. IL-6 STAT3-luciferase reporter; host cell line lacks STAT1. inhibition, % at 5.5 µM. 190,000 compounds, 0.89% hits. AID 862, 2007;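 active means inhibition above the mean inhibition across all screened compounds plus 3 SD, cut at about 44% in these data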;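 further: 0% = DMSO only wells and 100% = 100 µM nifuroxazide control wells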
HSV augment: enhancers of HSV replication in host cells, fold increase, host cell viability; HSV replication augmentation in cells; maximum fold increase; 220,000 compounds, 0.005% hits; AID 1956, 2009; in the data active means maximum fold increase above about 1.5; tested in PC3 cells
STAT3 activator: IL-6 driven STAT3 reporter potentiators, primary screen, U3A cells, luciferase, luminescence, MLSCN library. IL-6 STAT3-luciferase reporter; 100% = signal with IL-6 EC80 alone. activation (% of control), % at 5.6 µM. 190,000 compounds, 0.91% hits;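 active means activation above the screen-wide mean of compound activation plus 3 SD, cut at about 130% in these data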;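 further: 0% = background luminescence of wells with medium and substrate only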
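Material: STAT3-luciferase reporter U3A cells; Probe or stimulus: IL-6 (33 ng/mL); Incubation: compound pre-incubation 1 h before IL-6, then 6 h stimulation at 37 °C; Technique: luminescence from STAT3-driven luciferase reporter; Evaluation: % activation versus median of IL-6-stimulated wells; Controls: IL-6-only high control.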
* = called active by the depositor; i = inactive; ? = inconclusive; nt = not tested or not shown. Sampled rows, rich in hits. Any-hit rate of the full collection: about 5.5%.

SMILES	STAT1 act	KCC2 mod	STAT1 blocker	STAT3 inh	HSV augment	STAT3 activator
COCCNC(=O)C(c1ccc(O)cc1)N(C(=O)CCC(=O)Nc1nccs1)c1cccc(C)c1 (stereo unspecified)	106	1.1	-9	2	i	100
S=c1[nH]nc(-c2ccco2)n1/N=C/c1c(Cl)cccc1Cl	nt	1.9	nt	nt	i	nt
O=C(NCCc1ccccc1)c1ccc(Cl)c([N+](=O)[O-])c1	115	nt	-16	-7	i	106
CC(=O)N/N=C/c1cc(C(C)C)cc(/C=N/NC(C)=O)c1O	102	5.7*	-4	-5	?	106
O=C(c1cccc(F)c1)N1CCN(Cc2c[nH]c3ccccc23)CC1	93	nt	7	-81	i	168*
Brc1ccc2nc(N3CCN(c4ccccc4)CC3)sc2c1	129*	0.018	-36	9	i	97
COc1ccc2nc(SCc3cccc(C)c3)nc(C)c2c1	130*	-0.41	-33	-6	i	105
CN(C)S(=O)(=O)Oc1ccc(C(=O)Nc2cccc(Cl)c2)cc1	143*	-0.16	-48	3	i	104
Cn1cccc1C(=O)C(=O)Nc1ccccc1C(F)(F)F	139*	-0.24	-43	13	i	91
CC1CCCCN1C(=O)C1CC(c2ccc(F)cc2)=NO1 (stereo unspecified)	136*	-1.6	-40	0	i	102
COc1ccc(C(=O)NNC2=CC(=O)CC(C)(C)C2)cc1OC	96	-0.51	4	10	i	91
O=c1oc(-c2ccccc2)nc2sc3c(c12)CCCC3	136*	-0.93	-39	-12	i	110
O=C(/C=C/c1ccc(F)cc1)N1CCCc2ccccc21	105	-2.1	-7	12	i	91
CC(C)COn1c(=S)[nH]c2ccccc2c1=O	97	49*	3	29	i	78
CCC(=O)N1CCN(c2nc3ccccc3s2)CC1	129*	1.5	-32	11	i	92
CCN(CC)C(=O)CCc1nnc(Cc2cccc(C(F)(F)F)c2)o1	146*	0.21	-51	-9	i	110
O=C(c1ccc([N+](=O)[O-])cc1)N1CCN(c2cccc3[nH]ccc23)CC1	nt	0.4	nt	nt	i	nt
Cc1nn(C)c(C(=O)Sc2cccc(Cl)c2)c1[N+](=O)[O-]	nt	-0.2	nt	nt	i	nt
Cc1ccc(SCCNC(=S)Nc2ccc(C)c(C)c2)cc1	105	-0.2	-5	0	i	103
COc1ccc(C(=O)Cn2nnc(-c3ccccc3F)n2)cc1	102	nt	-2	6	i	98
CC(CC(=O)Nc1ccccc1C(F)(F)F)c1ccccc1 (stereo unspecified)	90	-0.0086	11	0	i	100
COc1ccccc1-c1nc(NC(C)=O)n[nH]1	89	nt	12	-65	i	159*
Cn1c(CC(=O)Nc2ccccc2C(F)(F)F)c(Sc2ccccc2)c2ccccc21	95	1.3	5	5	i	97
c1ccc(Nc2ncnc3c2oc2ccccc23)cc1	132*	1.7	-35	0	i	102
Cc1sc2nc[nH]c(=S)c2c1-c1ccccc1	99	31*	-1	10	i	97
SMILES	STAT1 act	KCC2 mod	STAT1 blocker	STAT3 inh	HSV augment	STAT3 activator
CC1=NN(c2ccccc2)C(=O)C1N=Nc1ccccc1 (stereo unspecified)	109	2.9	-10	-39	i	133*
COc1ccc(/C=C/C(=O)NC(=S)NNC(=O)c2ccco2)cc1	101	11*	-1	-10	?	109
O=C(COc1ccc(Cl)cc1Br)NC(=O)NCc1ccccc1	93	0.96	8	-8	i	110
CCOc1ccc(C(=O)NCCCN(CC)CC)cc1	106	0.99	-5	2	nt	103
COc1ccc(NC(=S)N/N=C/c2cccn2Cc2ccccc2F)cc1	89	0.99	12	6	i	98
O=C(CCc1ccccc1)Nc1ccc2ccccc2n1	149*	-0.9	-56	0	i	104
